In ChEMBL document CHEMBL2016483, “Discovery of novel and potent heterocyclic carboxylic acid derivatives as protein tyrosine phosphatase 1B inhibitors” (Bioorg Med Chem Lett, 2012):
Calls of active or inactive are those of the source.

What was measured:
[1] = Cmax in C57BL/6J mouse at 3 mg/kg, iv; assay type: ADME, organism-based; set-up: dose 3 mg/kg, route intravenous; settings: in vivo
[2] = AUC (0 to t) in C57BL/6J mouse at 30 mg/kg, po; assay type: ADME, organism-based; set-up: dose 30 mg/kg, route oral; settings: plasma
[3] = tested on: Liver; test: Metabolic stability of the compound in mouse liver microsomes assessed as metabolic rate at 1 uM after 30 mins by LC-MS-MS analysis; assay type: ADME, Microsome; settings: 0.5 h
Summary of the method: (§1)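 Mouse and rat liver microsomes, metabolic rate read at 30 min. Stable was defined as metabolic rate <0.1 nmol/min/mg or 80% remaining at 30 min.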

[4] = tested on: Liver microsomes; test: Metabolic stability of the compound in rat liver microsomes assessed as metabolic rate at 1 uM after 30 mins by LC-MS-MS analysis; assay type: ADME, Microsome; settings: 0.5 h; summary of the method: as §1
[5] = target: T1, Tyrosine-protein phosphatase non-receptor type 1 (Homo sapiens, UniProt P18031); test: Inhibition of human recombinant PTP1B expressed in Escherichia coli using para-nitrophenyl phosphate as substrate preincubated for 30 mins followed by substrate addition measured by […] analysis
T1 sequence (P18031 whole entry): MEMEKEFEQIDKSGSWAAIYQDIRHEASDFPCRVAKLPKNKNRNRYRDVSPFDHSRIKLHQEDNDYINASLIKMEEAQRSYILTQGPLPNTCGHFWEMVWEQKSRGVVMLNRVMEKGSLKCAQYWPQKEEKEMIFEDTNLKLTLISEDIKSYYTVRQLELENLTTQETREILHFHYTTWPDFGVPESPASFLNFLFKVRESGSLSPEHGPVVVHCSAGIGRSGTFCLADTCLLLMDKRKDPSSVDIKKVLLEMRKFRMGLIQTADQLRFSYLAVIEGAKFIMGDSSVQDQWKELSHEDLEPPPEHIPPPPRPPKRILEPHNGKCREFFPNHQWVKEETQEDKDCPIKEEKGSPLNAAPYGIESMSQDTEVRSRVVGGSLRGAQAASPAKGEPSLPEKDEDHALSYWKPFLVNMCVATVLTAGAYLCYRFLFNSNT

[6] = target: T2, Tyrosine-protein phosphatase non-receptor type 1 (Homo sapiens) (UniProt P18031); test: Non-competitive inhibition of human recombinant PTP1B-mediated para-nitrophenyl phosphate hydrolysis preincubated for 30 mins measured by spectrophotometric analysis
T2 sequence (whole entry): T1 sequence (P18031 whole entry)

[7] = Elimination half life in C57BL/6J mouse at 3 mg/kg, iv; assay type: ADME, organism-based; set-up: dose 3 mg/kg, route intravenous; settings: in vivo, read-out: beta t1/2 (converted)
[8] = Clearance in C57BL/6J mouse at 3 mg/kg, iv; assay type: ADME, organism-based; set-up: dose 3 mg/kg, route intravenous; settings: in vivo
[9] = AUC (0 to t) in C57BL/6J mouse at 3 mg/kg, iv; assay type: ADME, organism-based; set-up: dose 3 mg/kg, route intravenous; settings: plasma
[10] = Tmax in C57BL/6J mouse at 30 mg/kg, po; assay type: ADME, organism-based; set-up: dose 30 mg/kg, route oral; settings: in vivo
[11] = Cmax in C57BL/6J mouse at 30 mg/kg, po; assay type: ADME, organism-based; set-up: dose 30 mg/kg, route oral; settings: in vivo
[12] = Tmax in C57BL/6J mouse at 3 mg/kg, iv; assay type: ADME, organism-based; set-up: dose 3 mg/kg, route intravenous; settings: in vivo
[13] = target: T3, Tyrosine-protein phosphatase non-receptor type 2 (Homo sapiens) (UniProt P17706); test: Inhibition of TCPTP using para-nitrophenyl phosphate as substrate at 100 uM preincubated for 30 mins followed by substrate addition measured by […] analysis
T3 sequence (whole entry): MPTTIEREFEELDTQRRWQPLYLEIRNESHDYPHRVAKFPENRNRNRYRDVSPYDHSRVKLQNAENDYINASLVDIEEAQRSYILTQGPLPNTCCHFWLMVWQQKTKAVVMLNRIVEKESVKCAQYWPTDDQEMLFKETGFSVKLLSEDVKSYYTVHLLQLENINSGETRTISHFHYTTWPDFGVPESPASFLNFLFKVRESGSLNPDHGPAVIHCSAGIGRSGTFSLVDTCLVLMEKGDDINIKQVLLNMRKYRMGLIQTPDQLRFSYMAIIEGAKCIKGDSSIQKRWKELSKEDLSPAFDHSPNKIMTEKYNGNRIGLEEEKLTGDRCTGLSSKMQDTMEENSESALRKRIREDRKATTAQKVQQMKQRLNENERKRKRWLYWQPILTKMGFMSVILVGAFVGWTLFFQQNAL
Summary of the method: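 TCPTP counter-screen in the same pNPP assay format, tested at 100 µM. Read as percent inhibition.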

[14] = Volume of distribution at steady state in C57BL/6J mouse at 3 mg/kg, iv; assay type: ADME, organism-based; set-up: dose 3 mg/kg, route intravenous; settings: in vivo, read-out: Vdss
[15] = Apparent permeability by PAMPA assay; assay type: ADME
[16] = Oral bioavailability in C57BL/6J mouse at 30 mg/kg; assay type: ADME, organism-based; settings: in vivo
[17] = Apparent permeability across human Caco2 cells; assay type: ADME, cell-based; settings: Caco-2

Drug metabolism [3]	Drug metabolism [4]	Ki [5]	Papp [15]	SMILES	other results
0 nmol/min/mg	0.03 nmol/min/mg	300 nM	48 ×10⁻⁶ cm/s	COc1ccc(C(Cc2ccc(-c3cc(C(=O)O)on3)cc2)c2nc(-c3ccc(Cl)cc3)no2)cc1 (stereo not drawn)	Cmax [1]: 1870 nM; AUC(0-t) [2]: 3.6 µM·h; inhibition [6]: Active; half-life [7]: 1.08 h; clearance [8]: 99 mL/min/kg; AUC(0-t) [9]: 0.98 µM·h; Tmax [10]: 1 h; Cmax [11]: 1340 nM; Tmax [12]: 4.98 min; inhibition [13]: < 10%; Vd [14]: 4 L/kg; bioavailability [16]: 36%
		7800 nM		O=C(O)c1coc(-c2ccc(CC(C(=O)c3ccccc3)c3ccccc3)cc2)n1 (stereo not drawn)	
0.04 nmol/min/mg	0.03 nmol/min/mg	4000 nM	45 ×10⁻⁶ cm/s	O=C(O)c1cc(-c2ccc(CC(c3ccccc3)c3nc(-c4ccccc4)no3)cc2)no1 (stereo not drawn)	Cmax [1]: 1500 nM; AUC(0-t) [2]: 13 µM·h; half-life [7]: 1 h; clearance [8]: 63 mL/min/kg; AUC(0-t) [9]: 1.8 µM·h; Tmax [10]: 1 h; Cmax [11]: 7200 nM; Tmax [12]: 4.8 min; inhibition [13]: < 10%; Vd [14]: 4.8 L/kg; bioavailability [16]: 70%
		7700 nM		O=C(O)C1CC(=O)N(c2ccc(CC(C(=O)c3ccccc3)c3ccccc3)cc2)C1 (stereo not drawn)	
		5100 nM		O=C(O)C1CCN(c2ccc(CC(C(=O)c3ccccc3)c3ccccc3)cc2)C1=O (stereo not drawn)	
0 nmol/min/mg	0 nmol/min/mg	800 nM	168 ×10⁻⁶ cm/s	O=C(O)c1cc(-c2ccc(CC(C(=O)c3ccc(Cl)cc3)c3ccc(F)c(F)c3)cc2)no1 (stereo not drawn)	Cmax [1]: 4500 nM; AUC(0-t) [2]: 3 µM·h; half-life [7]: 1.9 h; clearance [8]: 38 mL/min/kg; AUC(0-t) [9]: 2.4 µM·h; Tmax [10]: 1 h; Cmax [11]: 1900 nM; Tmax [12]: 4.98 min; inhibition [13]: < 10%; Vd [14]: 4 L/kg; bioavailability [16]: 13%
		40000 nM		O=C(O)c1onc(-c2ccc(CC(C(=O)c3ccccc3)c3ccccc3)cc2)c1C(=O)O (stereo not drawn)	
0 nmol/min/mg	0.04 nmol/min/mg	500 nM	6 ×10⁻⁶ cm/s	COc1ccc(C(Cc2ccc(-c3nc(C(=O)O)cs3)cc2)c2nc(-c3cccc(F)c3)no2)cc1 (stereo not drawn)	
		600 nM		O=C(O)c1csc(-c2ccc(CC(C(=O)c3ccc(Cl)cc3)c3ccc(F)c(F)c3)cc2)n1 (stereo not drawn)	inhibition [13]: < 10%
		2900 nM		O=C(O)c1ccc(-c2ccc(CC(C(=O)c3ccccc3)c3ccccc3)cc2)[nH]1 (stereo not drawn)	
		1800 nM		O=C(O)c1csc(-c2ccc(CC(C(=O)c3ccc(F)c(F)c3)c3ccc(F)cc3)cc2)n1 (stereo not drawn)	
0 nmol/min/mg	0.01 nmol/min/mg	500 nM	10 ×10⁻⁶ cm/s	O=C(O)c1csc(-c2ccc(CC(c3ccc(F)cc3)c3nc(-c4cccc(F)c4)no3)cc2)n1 (stereo not drawn)	
		2400 nM		O=C(O)c1cc(-c2ccc(CC(C(=O)c3cc(F)cc(F)c3)c3ccc(F)cc3)cc2)no1 (stereo not drawn)	
0.01 nmol/min/mg	0.02 nmol/min/mg	1500 nM	8 ×10⁻⁶ cm/s	O=C(O)c1cc(-c2ccc(CC(C(=O)c3ccc(F)cc3)c3ccc(F)cc3)cc2)no1 (stereo not drawn)	
0 nmol/min/mg	0.01 nmol/min/mg	400 nM	4 ×10⁻⁶ cm/s	COc1ccc(-c2noc(C(Cc3ccc(-c4cc(C(=O)O)on4)cc3)c3ccc(F)cc3)n2)cc1 (stereo not drawn)	inhibition [13]: < 10%
0 nmol/min/mg	0.01 nmol/min/mg	1400 nM	16 ×10⁻⁶ cm/s	O=C(O)c1cc(-c2ccc(CC(C(=O)c3ccc(F)c(F)c3)c3ccc(F)cc3)cc2)no1 (stereo not drawn)	
				COC(=O)c1c(O)cccc1OC/C=C/c1ccc(F)c(-c2cc(C(=O)O)no2)c1	Papp [17]: > 1 ×10⁻⁶ cm/s
0.06 nmol/min/mg	0.02 nmol/min/mg	1100 nM	103 ×10⁻⁶ cm/s	O=C(O)c1cc(-c2ccc(CC(C(=O)c3ccccc3)c3ccccc3)cc2)no1 (stereo not drawn)	inhibition [13]: < 10%
0.05 nmol/min/mg	0.02 nmol/min/mg	1200 nM	85 ×10⁻⁶ cm/s	O=C(O)c1csc(-c2ccc(CC(C(=O)c3ccccc3)c3ccccc3)cc2)n1 (stereo not drawn)	
		16300 nM		O=C(O)c1cc(-c2ccc(CC(C(=O)c3ccccc3)c3ccccc3)cc2)n[nH]1 (stereo not drawn)	
		7800 nM		Cn1nc(-c2ccc(CC(C(=O)c3ccccc3)c3ccccc3)cc2)cc1C(=O)O (stereo not drawn)	
